Measured values as given in ChEMBL document CHEMBL4346709, “Design and Optimization Leading to an Orally Active TTK Protein Kinase Inhibitor with Robust Single Agent Efficacy” (J Med Chem, 2019).

Experiments:
[1] = molecular target: T1, Dual specificity protein kinase TTK (Homo sapiens, UniProt P33981); assay: Inhibition of Kinase Tracer 236 binding to recombinant human full-length GST-tagged TTk expressed in baculovirus expression system measured after 1 hr by LanthaScreen Eu--kinase binding assay
T1 sequence (P33981 whole entry): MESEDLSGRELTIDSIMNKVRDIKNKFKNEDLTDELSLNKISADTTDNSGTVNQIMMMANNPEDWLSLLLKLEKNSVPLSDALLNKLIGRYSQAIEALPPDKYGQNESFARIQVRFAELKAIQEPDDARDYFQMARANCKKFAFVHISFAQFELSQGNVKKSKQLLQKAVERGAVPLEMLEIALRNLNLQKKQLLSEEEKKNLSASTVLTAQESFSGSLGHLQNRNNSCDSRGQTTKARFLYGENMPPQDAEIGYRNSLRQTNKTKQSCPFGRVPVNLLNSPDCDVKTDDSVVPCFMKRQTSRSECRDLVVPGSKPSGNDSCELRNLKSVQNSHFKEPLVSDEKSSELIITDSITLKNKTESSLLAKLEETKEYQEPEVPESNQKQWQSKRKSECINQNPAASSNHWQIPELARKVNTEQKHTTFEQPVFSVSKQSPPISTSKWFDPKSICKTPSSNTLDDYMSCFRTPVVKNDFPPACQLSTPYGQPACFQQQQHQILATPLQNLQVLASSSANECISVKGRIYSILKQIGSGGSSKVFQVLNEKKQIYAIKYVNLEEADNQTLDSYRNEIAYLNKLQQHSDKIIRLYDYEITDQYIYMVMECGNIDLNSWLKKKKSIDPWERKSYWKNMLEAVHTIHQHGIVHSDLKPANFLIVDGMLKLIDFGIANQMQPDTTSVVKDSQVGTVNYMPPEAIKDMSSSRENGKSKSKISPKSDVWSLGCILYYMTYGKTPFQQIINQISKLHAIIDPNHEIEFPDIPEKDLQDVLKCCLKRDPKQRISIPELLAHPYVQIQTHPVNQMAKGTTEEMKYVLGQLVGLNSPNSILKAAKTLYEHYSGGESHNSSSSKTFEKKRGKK

CAL-51 [2] = assay: Antiproliferative activity against human CAL51 cells assessed as reduction in cell viability after 3 days by CellTiter-Glo reagent-based luminescent assay; type: functional; conditions: CAL-51, 72 h
[3] = Cmax in CB17 SCID mouse at 30 mg/kg, po; type: ADME, organism-based; parameters: dose 30 mg/kg, route oral; conditions: in vivo
In short: (§1)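 Oral PK in SCID mice at 30 mg/kg. Compound is formulated either in CMCT (0.5% CMC/0.25% tween-80) or in 5% TPGS, 10% captisol, 50 mM citrate buffer, depending on compound. Cmax and AUC are measured.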

[4] = Metabolic stability in human liver S9 fraction assessed as parent compound remaining after 60 mins; type: ADME, subcellular; conditions: read-out: Stability
[5] = molecular target: T1, Dual specificity protein kinase TTK; assay: Inhibition of TTK autophosphorylation in human CAL51 cells by radioimmuno-precipitation assay; type: cell-based
[6] = AUC in rat at 10 mg/kg, po; type: ADME, organism-based; conditions: in vivo
In short: (§2)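 Rat oral PK at 10 mg/kg. Compound is given as a solution in CMCT (0.5% CMC/0.25% tween-80) or formulated in 5% TPGS, 10% captisol, 50 mM citrate buffer. Cmax and AUC are recorded.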

[7] = AUC in CB17 SCID mouse at 30 mg/kg, po; type: ADME, organism-based; conditions: in vivo; in short: as §1
[8] = Cmax in rat at 10 mg/kg, po; type: ADME, organism-based; parameters: dose 10 mg/kg, route oral; conditions: in vivo; in short: as §2
[9] = Toxicity in CB17 SCID mouse xenografted with human CAL51 cells assessed as body weight loss at 5 mg/kg, iv q4d and measured up to 31 days relative to control; type: organism-based; conditions: in vivo, 744 h
CAL-51 [10] = assay: Antitumor activity against human CAL51 cells xenografted in CB17 SCID mouse assessed as tumor growth inhibition at 5 mg/kg, iv q4d and measured twice per week up to 31 days by caliper method relative to control; type: functional; conditions: CAL-51, iv, 744 h, read-out: TGI
[11] = Oral bioavailability in rat at 5 mg/kg; conditions: in vivo

IC50 [1] [nM]	AUC [6] [µM·h]	Structure (SMILES)	IC50 (CAL-51 [2]) [nM]	also measured
1.3	9.5 to 9.52	COc1cc(N2CCN(C(=O)CO)CC2)ccc1Nc1nc(O[C@H]2CCOC(C)(C)C2)c2cc[nH]c2n1	37	Cmax [3]: 9.86 µM; remaining at 1 h [4]: 79%; IC50 [5]: 16 nM; AUC [7]: 17.6 µM·h; Cmax [8]: 2.53 µM
–	–	CC(=O)O[C@@]12CO[C@@H]1C[C@H](O)[C@@]1(C)C(=O)[C@H](O)C3=C(C)[C@@H](OC(=O)[C@H](O)[C@@H](NC(=O)OC(C)(C)C)c4ccccc4)C[C@@](O)([C@@H](OC(=O)c4ccccc4)[C@H]21)C3(C)C [DOCETAXEL ANHYDROUS]	–	Activity [9]: 20%; inhibition in vivo at 5 mg/kg (CAL-51 [10]): 61%
1.3	–	COc1cc(C(=O)N(C)C)ccc1Nc1nc(OC2CCCC2)c2cc[nH]c2n1	497	–
0.6	–	COc1cc(C(=O)N(C)C)ccc1Nc1nc(O[C@H]2CC[C@](C)(O)CC2)c2cc[nH]c2n1	69	–
–	11	COc1cc(N2CCC(C)(O)CC2)ccc1Nc1nc(O[C@H]2CCOC(C)(C)C2)c2cc[nH]c2n1	71	–
–	–	CNC(=O)c1ccc(Nc2nc(OC3CCCC3)c3c(-c4ccc5nc(C)oc5c4)c[nH]c3n2)c(OC)c1	–	bioavailability [11]: 0.9%
1	–	COc1cc(C(=O)N(C)C)ccc1Nc1nc(OC2CCOCC2)c2cc[nH]c2n1	198	–
1.3	–	COc1cc(C(=O)N(C)C)ccc1Nc1nc(OC2CCCCC2)c2cc[nH]c2n1	190	–
1	30	COc1cc(C(=O)N(C)C)ccc1Nc1nc(O[C@H]2CCOC(C)(C)C2)c2cc[nH]c2n1	131	–
–	16.1	CN(C)C(=O)c1ccc(Nc2nc(O[C@H]3CC[C@@](C)(O)CC3)c3cc[nH]c3n2)c(OCC(F)(F)F)c1	15	–
3.2	–	COc1cc(C(=O)N(C)C)ccc1Nc1nc(OC(C)C)c2cc[nH]c2n1	1260	–
–	–	COc1cc(C(=O)N2CCOCC2)ccc1Nc1nc(O[C@H]2CCOC(C)(C)C2)c2cc[nH]c2n1	406	–
–	–	CCOc1cc(C(=O)N(C)C)ccc1Nc1nc(O[C@H]2CC[C@@](C)(O)CC2)c2cc[nH]c2n1	26	–
–	30	C[C@@H](Oc1cc(C(=O)N(C)C)ccc1Nc1nc(O[C@H]2CC[C@@](C)(O)CC2)c2cc[nH]c2n1)C(F)(F)F	24	–
7.2	–	COc1cc(C(=O)N(C)C)ccc1Nc1nc(OC2COC2)c2cc[nH]c2n1	1960	–
0.7	21.8	COc1cc(C(=O)N(C)C)ccc1Nc1nc(O[C@H]2CC[C@@](C)(O)CC2)c2cc[nH]c2n1	44	–
–	14.7	COc1cc(N2CCOCC2)ccc1Nc1nc(O[C@H]2CCOC(C)(C)C2)c2cc[nH]c2n1	53	–
2.5	24	COc1cc(N2CCN(C3COC3)CC2)ccc1Nc1nc(O[C@H]2CCOC(C)(C)C2)c2cc[nH]c2n1	84	Cmax [3]: 11.8 µM; remaining at 1 h [4]: 85%; IC50 [5]: 44 nM; AUC [7]: 35.3 µM·h; Cmax [8]: 4.43 µM
